Source: ChEMBL document CHEMBL1145563, “Monoglycerides from the brown alga Sargassum sagamianum: Isolation, synthesis, and biological activity” (Bioorg Med Chem Lett, 2008)

Tests used:
[1] = molecular target: T1, Prostaglandin G/H synthase 2 (Homo sapiens) (UniProt P35354); experiment: Inhibition of COX2 at 50 uM
T1 sequence (whole entry): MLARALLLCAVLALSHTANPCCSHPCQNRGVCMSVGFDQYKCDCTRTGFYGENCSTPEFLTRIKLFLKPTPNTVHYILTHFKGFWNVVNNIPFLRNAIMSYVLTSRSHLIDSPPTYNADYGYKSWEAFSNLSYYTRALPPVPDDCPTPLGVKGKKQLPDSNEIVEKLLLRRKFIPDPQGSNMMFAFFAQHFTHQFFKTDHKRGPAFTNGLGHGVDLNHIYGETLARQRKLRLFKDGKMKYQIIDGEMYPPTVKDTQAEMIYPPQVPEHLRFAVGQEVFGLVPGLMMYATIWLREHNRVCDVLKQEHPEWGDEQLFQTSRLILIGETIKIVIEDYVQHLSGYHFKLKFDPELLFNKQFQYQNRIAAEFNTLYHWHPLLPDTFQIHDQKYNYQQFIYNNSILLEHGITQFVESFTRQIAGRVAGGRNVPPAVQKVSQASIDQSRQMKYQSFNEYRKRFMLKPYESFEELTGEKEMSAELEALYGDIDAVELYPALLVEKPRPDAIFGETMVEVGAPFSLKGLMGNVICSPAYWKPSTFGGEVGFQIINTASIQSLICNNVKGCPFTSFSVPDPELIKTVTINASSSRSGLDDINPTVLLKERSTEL
Outline: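 COX-2 activity followed as PGE2 in the medium, measured in triplicate by enzyme immunoassay: samples, enzymatic tracer and specific antiserum incubated overnight at 4 °C, plates washed, Ellman's reagent added, absorbance at 414 nm read after 1–3 h. PGE2 read from a 50–0.39 pg/mL standard curve. Percent inhibition given as mean of three experiments.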

[2] = molecular target: T2, Phospholipase A2, membrane associated (Homo sapiens) (UniProt P14555); experiment: Inhibition of sPLA2-2A at 10 uM by coupled enzyme assay
T2 sequence (whole entry): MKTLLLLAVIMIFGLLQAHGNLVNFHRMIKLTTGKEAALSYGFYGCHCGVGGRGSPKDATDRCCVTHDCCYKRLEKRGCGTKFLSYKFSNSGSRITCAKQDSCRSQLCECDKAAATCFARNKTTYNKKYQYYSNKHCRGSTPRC
Outline: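 Phospholipase A2 activity measured by a coupled enzyme assay with DL-PC as substrate and lipoxygenase as the coupling enzyme. Percent inhibition given as mean of three experiments.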

SMILES	inhibition [1] [%]	inhibition [2] [%]
CCCCCCCCCCCCCCCCCC(=O)OCC(O)CO (stereo unspecified)	16.5	32.8
CC/C=C/C/C=C/C/C=C\C/C=C/C/C=C/CCCC(=O)OCC(O)CO (stereo unspecified)	71.9	37.4
CC/C=C/C/C=C/C/C=C/C/C=C\C/C=C/C/C=C/CCC(=O)OCC(O)CO (stereo unspecified)	74.2	41.7
CCCCC/C=C\C/C=C\C/C=C\CCCCC(=O)OCC(O)CO (stereo unspecified)	-6.5	38.8
CCCCCCCC/C=C\CCCCCCCC(=O)OCC(O)CO (stereo unspecified)	24.7	60.6
CCCCC/C=C/C/C=C\C/C=C/C/C=C/CCCC(=O)OCC(O)CO (stereo unspecified)		33.6
CCCCC/C=C/C/C=C\CCCCCCCC(=O)OCC(O)CO (stereo unspecified)	20.5	38.1

Other lines, results leading:

inhibition [1] [%]	inhibition [2] [%]	SMILES
86.8	37.9	CCCCC/C=C/C/C=C/C/C=C\C/C=C/CCCCCC(=O)OCC(O)CO (stereo unspecified)
35.6	26.1	CC/C=C/C/C=C/C/C=C\C/C=C/CCCCC(=O)OC[C@@H](O)CO
	53.9	CCCCC/C=C/C/C=C\C/C=C/CCCCCCC(=O)OCC(O)CO (stereo unspecified)
92.9	37.4	CC/C=C/C/C=C/C/C=C/C/C=C\C/C=C/CCCCCC(=O)OCC(O)CO (stereo unspecified)
	32	CC/C=C\C/C=C\C/C=C\CCCCCCCC(=O)OCC(O)CO (stereo unspecified)
